The source made the active and inactive calls. No cut-off for these calls is given here.
What was measured:
Mus musculus [1] = assay: Anticonvulsant activity following p.o. administration by standard maximal electroshock test in mice.; type: functional; conditions: po
Outline: (§1)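 Supramaximal electroshock: 50-mA current (60 Hz, 0.20 s) via corneal electrodes induced hind-limb tonic extension; inhibition of this component scored as activity. Mice dosed ip and/or po in aqueous solution or suspension (ca. 0.1% Tween 80, distilled water). Tested at 30, 60, 120 and 240 min (sometimes 45 min); ten mice per time point.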

Mus musculus [2] = assay: Percentage block of the hind-limb tonic-extensor seizure was determined after application of an electric shock to mice for 240 min followed by 50 mg/kg intraperitoneal dose; type: functional; outline: as §1
Mus musculus [3] = assay: Percentage block of the hind-limb tonic-extensor seizure was determined after application of an electric shock to mice for 240 min followed by 100 mg/kg peroral dose; type: functional; conditions: route oral; outline: as §1
Mus musculus [4] = assay: Anticonvulsant activity by using a standard maximal electroshock test (MES) in mice, by intraperitoneal administration of the compound; type: functional; conditions: ip; outline: as §1
Mus musculus [5] = assay: Percentage block of the hind-limb tonic-extensor seizure was determined after application of an electric shock to mice for 120 min followed by 100 mg/kg peroral dose; type: functional; conditions: route oral; outline: as §1
Mus musculus [6] = assay: Percentage block of the hind-limb tonic-extensor seizure was determined after application of an electric shock to mice for 60 min followed by 100 mg/kg peroral dose; type: functional; conditions: route oral
Outline: (§2)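 Mouse MES test: supramaximal seizure from a 50-mA current (60 Hz, 0.20-s) through corneal electrodes. […] Ten mice per time point. Compound given in aqueous solution or in suspension in ca. 0.1% Tween 80 and distilled water. Free food and water except during testing.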

Mus musculus [7] = assay: Percentage block of the hind-limb tonic-extensor seizure was determined after application of an electric shock to mice for 60 min followed by 50 mg/kg intraperitoneal dose; type: functional; outline: as §2
Mus musculus [8] = assay: Percentage block of the hind-limb tonic-extensor seizure was determined after application of an electric shock to mice for 120 min followed by 50 mg/kg intraperitoneal dose; type: functional; outline: as §1
Mus musculus [9] = assay: Percentage block of the hind-limb tonic-extensor seizure was determined after application of an electric shock to mice for 30 min followed by 100 mg/kg peroral dose; type: functional; conditions: route oral; outline: as §1
Mus musculus [10] = assay: Percentage block of the hind-limb tonic-extensor seizure was determined after application of an electric shock to mice for 30 min followed by 50 mg/kg intraperitoneal dose; type: functional; outline: as §1
Mus musculus [11] = assay: Percentage block of the hind-limb tonic-extensor seizure was determined after application of an electric shock to mice for 240 min followed by 200 mg/kg peroral dose; type: functional; conditions: route oral; outline: as §1
Mus musculus [12] = assay: Percentage block of the hind-limb tonic-extensor seizure was determined after application of an electric shock to mice for 240 min followed by 100 mg/kg intraperitoneal dose; type: functional; outline: as §1
Mus musculus [13] = assay: Percentage block of the hind-limb tonic-extensor seizure was determined after application of an electric shock to mice for 60 min followed by 100 mg/kg intraperitoneal dose; type: functional; outline: as §1
Mus musculus [14] = assay: Percentage block of the hind-limb tonic-extensor seizure was determined after application of an electric shock to mice for 120 min followed by 200 mg/kg peroral dose; type: functional; conditions: route oral; outline: as §1
Mus musculus [15] = assay: Percentage block of the hind-limb tonic-extensor seizure was determined after application of an electric shock to mice for 30 min followed by 100 mg/kg intraperitoneal dose; type: functional; outline: as §1
Mus musculus [16] = assay: Percentage block of the hind-limb tonic-extensor seizure was determined after application of an electric shock to mice for 120 min followed by 100 mg/kg intraperitoneal dose; type: functional; outline: as §1
Mus musculus [17] = assay: Percentage block of the hind-limb tonic-extensor seizure was determined after application of an electric shock to mice for 30 min followed by 200 mg/kg peroral dose; type: functional; conditions: route oral; outline: as §1
Mus musculus [18] = assay: Percentage block of the hind-limb tonic-extensor seizure was determined after application of an electric shock to mice for 60 min followed by 200 mg/kg peroral dose; type: functional; conditions: route oral; outline: as §2
Mus musculus [19] = assay: Anticonvulsant activity by using a standard maximal electroshock test (MES) in mice, by 100 mg/kg intraperitoneal administration of the compound; I=inactive, 0-10% block; type: functional, organism-based; parameters: dose 100 mg/kg; outline: as §1
Mus musculus [20] = assay: Anticonvulsant activity by using a standard maximal electroshock test (MES) in mice, by 100 mg/kg intraperitoneal administration of the compound; i =inactive; type: functional, organism-based; parameters: dose 100 mg/kg; outline: as §1
Mus musculus [21] = assay: Anticonvulsant activity by using a standard maximal electroshock test (MES) in mice, by 200 mg/kg peroral administration of the compound; I=inactive, 0-10% block; type: functional, organism-based; parameters: dose 200 mg/kg; outline: as §1
Mus musculus [22] = assay: Percentage block of the hind-limb tonic-extensor seizure was determined after application of an electric shock to mice for 240 min followed by 200 mg/kg intraperitoneal dose; type: functional; outline: as §1
Mus musculus [23] = assay: Percentage block of the hind-limb tonic-extensor seizure was determined after application of an electric shock to mice for 30 min followed by 200 mg/kg intraperitoneal dose; type: functional; outline: as §1
Mus musculus [24] = assay: Percentage block of the hind-limb tonic-extensor seizure was determined after application of an electric shock to mice for 60 min followed by 400 mg/kg peroral dose; type: functional; conditions: route oral; outline: as §2
Mus musculus [25] = assay: Percentage block of the hind-limb tonic-extensor seizure was determined after application of an electric shock to mice for 120 min followed by 200 mg/kg intraperitoneal dose; type: functional; outline: as §1
Mus musculus [26] = assay: Percentage block of the hind-limb tonic-extensor seizure was determined after application of an electric shock to mice for 120 min followed by 400 mg/kg peroral dose; type: functional; conditions: route oral; outline: as §1
Mus musculus [27] = assay: Percentage block of the hind-limb tonic-extensor seizure was determined after application of an electric shock to mice for 60 min followed by 200 mg/kg intraperitoneal dose; type: functional; outline: as §2
Mus musculus [28] = assay: Percentage block of the hind-limb tonic-extensor seizure was determined after application of an electric shock to mice for 30 min followed by 400 mg/kg peroral dose; type: functional; conditions: route oral; outline: as §1
Mus musculus [29] = assay: Percentage block of the hind-limb tonic-extensor seizure was determined after application of an electric shock to mice for 240 min followed by 400 mg/kg peroral dose; type: functional; conditions: route oral; outline: as §1

Structure (SMILES)	ED50 (Mus musculus [1])	ED50 (Mus musculus [4])	Block (Mus musculus [11])	Block (Mus musculus [12])	Block (Mus musculus [13])	Block (Mus musculus [14])	Block (Mus musculus [15])	Block (Mus musculus [16])	Block (Mus musculus [17])	Block (Mus musculus [18])	other results
NS(=O)(=O)OCC1CCc2ccccc2C1 (stereo not given)	82 mg/kg	56 mg/kg	–	–	–	–	–	–	–	–	Block (Mus musculus [2]): 0%; Block (Mus musculus [3]): 30%; Block (Mus musculus [5]): 80%; Block (Mus musculus [6]): 80%; Block (Mus musculus [7]): 50%; Block (Mus musculus [8]): 0%; Block (Mus musculus [9]): 80%; Block (Mus musculus [10]): 30%
NS(=O)(=O)OCCc1ccccc1 [SULFAMIC ACID PHENETHYL ESTER]	~100 mg/kg	~50 mg/kg	80%	20%	100%	100%	90%	70%	70%	100%	–
NS(=O)(=O)OCC(c1ccccc1)c1ccccc1	147 mg/kg	–	100%	0%	0%	80%	0%	0%	80%	70%	ED50 (Mus musculus [19]): inactive
COC1(COS(N)(=O)=O)OC(CO)[C@@H](O)C1O (stereo not given in full)	–	–	–	–	–	–	–	–	–	–	ED50 (Mus musculus [20]): inactive
CC1(C)OC2C3OC(C)(C)O[C@]3(COS(=O)(=O)Nc3ccccc3)OC[C@H]2O1 (stereo not given in full)	–	–	0%	0%	0%	0%	0%	0%	0%	0%	ED50 (Mus musculus [21]): inactive; ED50 (Mus musculus [19]): inactive
CC1(C)OC2[C@H](O)[C@H](O)CO[C@@]2(COS(N)(=O)=O)O1 (stereo not given in full)	–	–	0%	0%	0%	0%	0%	–	0%	0%	ED50 (Mus musculus [21]): inactive; ED50 (Mus musculus [19]): inactive
CC1(C)OC2C3OC4(CCCCC4)O[C@@H]3CO[C@@]2(COS(N)(=O)=O)O1 (stereo not given in full)	> 400 mg/kg	–	20%	0%	0%	20%	0%	0%	10%	0%	ED50 (Mus musculus [19]): inactive
CC(=O)Nc1nnc(S(N)(=O)=O)s1 [ACETAZOLAMIDE]	45 mg/kg	–	–	–	–	–	–	–	–	–	–
CC1(C)O[C@@H]2CO[C@@]3(COS(=O)(=O)N=[N+]=[N-])OC(C)(C)OC3[C@@H]2O1 (stereo not given in full)	~200 mg/kg	> 100 mg/kg	100%	30%	40%	70%	20%	50%	30%	50%	–
NS(=O)(=O)OCC1(O)OC[C@@H](O)[C@@H](O)C1O (stereo not given in full)	–	–	–	–	–	–	–	–	–	–	ED50 (Mus musculus [20]): inactive
CCCCCCCCCC1(C)OCC(COS(N)(=O)=O)O1 (stereo not given)	> 200 mg/kg	319 mg/kg	–	–	–	–	–	–	–	–	–
NS(=O)(=O)OCC1CCCCO1 (stereo not given)	154 mg/kg	195 mg/kg	–	–	–	–	–	–	–	–	–
CC1(C)OC[C@@H]2O[C@@]3(COS(N)(=O)=O)OC(C)(C)OC3[C@@H]2O1 (stereo not given in full)	150 mg/kg	100 mg/kg	50%	0%	50%	70%	30%	20%	70%	80%	–
CC1(C)O[C@@H]2[C@H](O1)[C@H]1OC(C)(C)OC1O[C@@H]2COS(N)(=O)=O (stereo not given in full)	> 200 mg/kg	175 mg/kg	–	–	–	–	–	–	–	–	Block (Mus musculus [22]): 30%; Block (Mus musculus [23]): 20%; Block (Mus musculus [24]): 80%; Block (Mus musculus [25]): 50%; Block (Mus musculus [26]): 90%; Block (Mus musculus [27]): 40%; Block (Mus musculus [28]): 50%; Block (Mus musculus [29]): 80%
CC1(C)OCC(COS(N)(=O)=O)O1 (stereo not given)	~75 mg/kg	~100 mg/kg	100%	70%	70%	100%	50%	90%	70%	90%	–
NS(=O)(=O)OCC1COc2ccccc2O1 (stereo not given)	118 mg/kg	~100 mg/kg	80%	0%	60%	80%	–	30%	100%	100%	–
CN(C)S(=O)(=O)OC[C@@]12OC[C@H]3OC(C)(C)OC3C1OC(C)(C)O2 (stereo not given in full)	> 200 mg/kg	> 100 mg/kg	80%	30%	30%	80%	30%	50%	30%	40%	–
CC1(COS(N)(=O)=O)CCCCC1	~400 mg/kg	270 mg/kg	–	–	–	–	–	–	–	–	Block (Mus musculus [22]): 20%; Block (Mus musculus [23]): 30%; Block (Mus musculus [24]): 40%; Block (Mus musculus [25]): 20%; Block (Mus musculus [26]): 80%; Block (Mus musculus [27]): 30%; Block (Mus musculus [28]): 50%; Block (Mus musculus [29]): 30%

Source: ChEMBL document CHEMBL1123867, “Anticonvulsant O-alkyl sulfamates. 2,3:4,5-Bis-O-(1-methylethylidene)-beta-D-fructopyranose sulfamate and related compounds” (1987)
